Test results: PubChem BioAssay
The source made the active and inactive calls.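 How the source made its calls, unless noted: active means GFP response above 150% of the DMSO level; inconclusive means fewer than 70 events counted for a yeast strain; inactive means the rest.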

Tests used:
[1] = RPL19A-GFP modulators, yeast TOR pathway, confirmation, cell-based, S. cerevisiae, flow cytometry, cherry picks, mother/daughter gates (AID 2270;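 active means GFP response below 50% of the DMSO control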); conditions: S. cerevisiae RPL19A-GFP strain, 3 h, at 10 µM, stronger effect = lower value, 100 = same GFP as DMSO wells
[2] = LAP4-GFP expression modulators in yeast, confirmation, cell-based, cherry picks, flow cytometry, mother/daughter gates (AID 2271;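 active means GFP response above 150% of the DMSO control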;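 further: ratio of sample to DMSO plate mean so 100% equals DMSO level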); conditions: S. cerevisiae LAP4-GFP strain, 3 h, at 10 µM, stronger effect = higher value, 100 means same as DMSO control
Method in brief: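 Material: Alexa Fluor 633-labelled Saccharomyces cerevisiae GFP-fusion strain, single-plex | Amount: Yeast cells seeded at OD600 of 0.2 | Buffer or medium: SC growth medium | Schedule: 3 h exposure, 30 °C | Measured by: HT flow cytometry, GFP fluorescence channel | Evaluation: % GFP response vs DMSO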

[3] = modulators of MEP2-GFP levels in yeast, confirmation, S. cerevisiae, flow cytometry GFP, cherry picks (AID 2272;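 active means GFP response above 150% of the DMSO control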;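 further: ratio of well signal to plate DMSO mean so 100% equals DMSO level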); conditions: S. cerevisiae MEP2-GFP strain, 3 h, at 10 µM, stronger effect = higher value
[4] = AGP1-GFP expression modulators, hit retest, confirmation, cell-based, flow cytometry, S. cerevisiae, cherry picks (AID 2273);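 further: median GFP channel fluorescence over the whole cell population gate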; conditions: S. cerevisiae AGP1-GFP strain, 3 h, at 10 µM
[5] = modulators of CIT2-GFP expression in yeast, confirmation, S. cerevisiae, GFP fusion, cherry picks, mother/daughter gates (AID 2274); conditions: S. cerevisiae CIT2-GFP strain, flow cytometry, 3 h, at 10 µM, stronger effect = higher value
[6] = measured here: daughter cell gate
[7] = measured here: mother cell gate
[8] = measured here: daughter cell gate response
[9] = measured here: mother cell gate response

Row | Compound | GFP response vs DMSO [1] | GFP response vs DMSO [1, 6] [%] | GFP response vs DMSO [1, 7] [%] | GFP response relative to DMSO [2] | GFP response relative to DMSO [2, 8] [%] | GFP response relative to DMSO [2, 9] [%] | GFP response vs DMSO [3] | GFP response, % of DMSO [4] | GFP response, % of DMSO [5] | GFP response, % of DMSO [5, 6] [%] | GFP response, % of DMSO [5, 7] [%]
1 | O=C(NNC1=NCCC1)c1cccc(Br)c1 | 98% (inactive) | 98.5 | 97.9 | 100% (inactive) | 97.9 | 99.5 | 99.5% (inactive) | 97.5% (inactive) | 96.4% (inactive) | 96.4 | 94.5
2 | Cc1ccn2c(NC(=O)c3ccco3)c(-c3ccccc3)nc2c1 | 98.6% (inactive) | 100 | 96.6 | 96.7% (inactive) | 96 | 96.1 | 107% (inactive) | 94.8% (inactive) | 103% (inactive) | 103 | 101
3 | Cc1oc2c(CN3CCCC(C)C3)c(O)ccc2c(=O)c1-c1ccccc1 (centres undefined) | 102% (inactive) | 102 | 104 | 143% (inactive) | 151 | 141 | 141% (inactive) | 107% (inactive) | 147% (inactive) | 152 | 143
4 | Cc1cc(O)c(C(=O)/C=C/c2cccc([N+](=O)[O-])c2)c(=O)o1 | 98.7% (inactive) | 101 | 95.8 | 149% (inactive) | 142 | 152 | 110% (inactive) | 107% (inactive) | 86.1% (inactive) | 90.5 | 81.5
5 | N#C/C(=C\c1c(N2CCCCCC2)nc2ccccn2c1=O)C(=O)NC1CCS(=O)(=O)C1 (centres undefined) | 99.9% (inactive) | 101 | 99.7 | 105% (inactive) | 107 | 103 | 116% (inactive) | 98.7% (inactive) | 109% (inactive) | 111 | 108
6 | CSc1nc(N2CCN(c3ccccc3Cl)CC2)c2ccccc2n1 | 96.2% (inactive) | 96.7 | 95.2 | 98.9% (inactive) | 101 | 98.4 | 110% (inactive) | 102% (inactive) | 97.2% (inactive) | 97.6 | 97.1
7 | O=C1/C(=C/c2ccccn2)COc2ccccc21 | 94.2% (inactive) | 96.4 | 91.2 | 135% (inactive) | 130 | 134 | 110% (inactive) | 95.5% (inactive) | 94.4% (inactive) | 99.3 | 88.2
8 | Cc1cc(C)nc(S/C=C/C(=O)c2ccccc2F)n1 | 103% (inactive) | 102 | 102 | 120% (inactive) | 119 | 123 | 107% (inactive) | 94.3% (inactive) | 95.2% (inactive) | 98.1 | 92.3
9 | N=c1ccn(CC(=O)c2ccc(-c3ccccc3)cc2)cc1 | 99.7% (inactive) | 99.3 | 98.8 | 96.5% (inactive) | 93.6 | 99.5 | 104% (inactive) | 92.1% (inactive) | 96.4% (inactive) | 96.4 | 95.6
10 | O=C(O)c1ccccc1C(=O)Nc1ccccc1 | 101% (inactive) | 101 | 99.5 | 94.4% (inactive) | 92.6 | 95.2 | 96.8% (inactive) | 104% (inactive) | 102% (inactive) | 101 | 101
11 | CCOC(=O)C(N)CSC1CC(=O)N(c2ccc(C(=O)OC)cc2)C1=O (centres undefined) | 98% (inactive) | 98.4 | 98.7 | 102% (inactive) | 102 | 101 | 100% (inactive) | 98.1% (inactive) | 98.3% (inactive) | 99.1 | 97.3
12 | Cc1cc(NCCCN2CCOCC2)n2nc(C)c(-c3ccccc3)c2n1 | 95.8% (inactive) | 94.7 | 94.4 | 100% (inactive) | 97.5 | 100 | 99.3% (inactive) | 100% (inactive) | 101% (inactive) | 101 | 100
13 | O=S(=O)(Nc1nc2ccccc2nc1Cl)c1ccc2ccccc2c1 | 98.4% (inactive) | 97.9 | 98.1 | 95.7% (inactive) | 92.6 | 97.3 | 96.8% (inactive) | 95.9% (inactive) | 88.6% (inactive) | 88.4 | 88.2
14 | O=[N+]([O-])c1ncccc1OCc1ccc(-c2ccccc2)cc1 | 101% (inactive) | 99.6 | 98.8 | 135% (inactive) | 138 | 131 | 160% (inactive) | 104% (inactive) | 123% (inactive) | 126 | 114
15 | COc1cc(NC(=O)c2ccc(Br)cc2)ccc1NC(=O)c1cc2ccccc2o1 | 99.9% (inactive) | 99 | 100 | 96.2% (inactive) | 98.7 | 98.3 | 100% (inactive) | 95.7% (inactive) | 96.5% (inactive) | 96.5 | 97.7
16 | CCCCOc1ccc(C(=O)N2CCN(c3ccc(N4CCOCC4)nn3)CC2)cc1 | 97.4% (inactive) | 99.1 | 94.9 | 97.9% (inactive) | 97.6 | 97.2 | 98.3% (inactive) | 97.2% (inactive) | 98.3% (inactive) | 101 | 98.5
17 | O=C(CN1CCN(Cc2ccccc2Cl)C1=O)NC1CCCCCCC1 | 98.2% (inactive) | 98.6 | 99.7 | 96.7% (inactive) | 97.6 | 95.1 | 100% (inactive) | 99.7% (inactive) | 107% (inactive) | 106 | 104

Row | Compound | GFP response vs DMSO [1] | GFP response vs DMSO [1, 6] [%] | GFP response vs DMSO [1, 7] [%] | GFP response relative to DMSO [2] | GFP response relative to DMSO [2, 8] [%] | GFP response relative to DMSO [2, 9] [%] | GFP response vs DMSO [3] | GFP response, % of DMSO [4] | GFP response, % of DMSO [5] | GFP response, % of DMSO [5, 6] [%] | GFP response, % of DMSO [5, 7] [%]
18 | COC(=O)Nc1c(-c2ccccc2)nc2ccccn12 | 99.4% (inactive) | 98.1 | 98.9 | 107% (inactive) | 106 | 105 | 98.3% (inactive) | 93.7% (inactive) | 101% (inactive) | 99.1 | 101
19 | N#C/C(=C\c1c(N2CCN(c3ccccc3)CC2)nc2ccccn2c1=O)C(N)=O | 104% (inactive) | 99.1 | 99.3 | 97% (inactive) | 97.5 | 98.4 | 105% (inactive) | 106% (inactive) | 98.8% (inactive) | 99.2 | 88.2
20 | CCOc1cccc(C(=O)Nc2ccc(NC(=O)c3cc4ccccc4o3)c(OC)c2)c1 | 96.2% (inactive) | 96.4 | 97.2 | 91.5% (inactive) | 91.2 | 90.8 | 98.3% (inactive) | 94.8% (inactive) | 103% (inactive) | 103 | 102
21 | Cc1c(NC2=C(Cl)C(=O)N(c3ccccc3)C2=O)c(=O)n(-c2ccccc2)n1C | 93.5% (inactive) | 97.3 | 95.2 | 97.7% (inactive) | 104 | 99.5 | 99.5% (inactive) | 103% (inactive) | 104% (inactive) | 108 | 96.8
22 | COC(=O)Nc1c(-c2ccccc2)nc2ccc(C)cn12 | 101% (inactive) | 98.7 | 102 | 96.2% (inactive) | 97.2 | 98.3 | 102% (inactive) | 103% (inactive) | 104% (inactive) | 101 | 107
23 | Cc1c(Br)c(O)c(Br)c2sc(=O)oc12 | 96.2% (inactive) | 101 | 94.2 | 125% (inactive) | 123 | 129 | 105% (inactive) | 101% (inactive) | 97.3% (inactive) | 101 | 94.4
24 | CSc1ccc(/C=N/NC(=O)c2ccc(O)cc2)cc1 | 97.8% (inactive) | 98.1 | 98.5 | 97% (inactive) | 97.5 | 96.2 | 103% (inactive) | 103% (inactive) | 103% (inactive) | 103 | 103
25 | Cc1ccc(C)c(NC(=O)c2ccccc2O)c1 | 98.5% (inactive) | 97 | 97.8 | 108% (inactive) | 99 | 112 | 101% (inactive) | 97.3% (inactive) | 93.1% (inactive) | 95.8 | 96
26 | CCN(CC)S(=O)(=O)c1cccc(C(=O)NCC(c2ccccc2)N(C)C)c1 (centres undefined) | 99.7% (inactive) | 102 | 98.5 | 110% (inactive) | 111 | 106 | 106% (inactive) | 104% (inactive) | 104% (inactive) | 106 | 98
27 | COCCCNC(=O)c1ccc2c3c(onc13)-c1ccccc1C2=O | 96.3% (inactive) | 102 | 92.9 | 132% (inactive) | 126 | 137 | 102% (inactive) | 83.6% (inactive) | 96.5% (inactive) | 103 | 90.2
28 | Cc1noc(/C=C/c2cccnc2)c1[N+](=O)[O-] | 105% (inactive) | 104 | 103 | 120% (inactive) | 117 | 124 | 104% (inactive) | 92.4% (inactive) | 92.6% (inactive) | 94.8 | 89.1
29 | Cc1[nH]n(-c2ncc(-c3ccccc3)s2)c(=O)c1C(c1ccc(Cl)cc1)C(C#N)C#N (centres undefined) | 94.5% (inactive) | 98.1 | 91.6 | 156% (active) | 136 | 159 | 106% (inactive) | 100% (inactive) | 95.8% (inactive) | 101 | 89.3
30 | CCC(Sc1nc(=O)cc(N)n1-c1ccccc1)C(=O)Nc1cc(C)on1 (centres undefined) | 98.2% (inactive) | 98.8 | 95.3 | 105% (inactive) | 105 | 96.5 | 108% (inactive) | 102% (inactive) | 109% (inactive) | 111 | 104
31 | Cc1nn(C(=O)c2ccco2)c(C)c1Sc1ccccc1 | 95.6% (inactive) | 97 | 94.4 | 97.7% (inactive) | 99 | 95.4 | 101% (inactive) | 97% (inactive) | 98.6% (inactive) | 99.3 | 98.2
32 | COc1ccc(OC)c(CNC(=O)CCC(=O)N2Cc3cccc(OC)c3Oc3ncccc32)c1 | 102% (inactive) | 100 | 101 | 90.6% (inactive) | 94.2 | 95.2 | 105% (inactive) | 109% (inactive) | 102% (inactive) | 101 | 103
33 | CCCN1C(=O)c2cccc3c(N4CCCCC4)ccc(c23)C1=O | 98.7% (inactive) | 99.8 | 98.2 | 98.9% (inactive) | 101 | 99.5 | 103% (inactive) | 104% (inactive) | 103% (inactive) | 105 | 103
34 | O=[N+]([O-])c1ccc(Sc2ccccc2)nc1 | 97.8% (inactive) | 97.3 | 98 | 104% (inactive) | 104 | 105 | 108% (inactive) | 105% (inactive) | 101% (inactive) | 101 | 103
